Test results: ChEMBL document CHEMBL4024779, “Novel Terminal Bipheny-Based Diapophytoene Desaturases (CrtN) Inhibitors as Anti-MRSA/VISR/LRSA Agents with Reduced hERG Activity” (J Med Chem, 2018)
The source made the active and inactive calls. The calls are words filed in the database; no cut-off is given here.

What was measured:
Staphylococcus aureus [1] = experiment: In vivo anti-virulence activity against methicillin-resistant Staphylococcus aureus XN108 infected in BALB/c mouse model assessed as reduction in bacterial load in heart at 0.1 mg bid for 3.5 days administered intraperitoneally 6 hrs post infection by serial dilution method relative to vancomycin; format: functional, organism-based
Outline: (§1)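 Mice infected retro-orbitally with S. aureus NF65Y (3.5 × 10^8 CFU) or XN108 (2.1 × 10^8 CFU). Test compound given i.p. b.i.d. starting 6 h post-infection. […] Log10 CFU per kidney and heart counted. Two-tailed Mann−Whitney test.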

Pseudomonas aeruginosa = experiment: Antibacterial activity against Pseudomonas aeruginosa after 24 hrs by broth dilution method; format: functional
[2] = Tmax in Sprague-Dawley rat at 10 mg/kg, po administered as single dose by LC-MS/MS analysis; format: ADME, organism-based; settings: in vivo
Staphylococcus aureus [3] = experiment: In vivo anti-virulence activity against methicillin-resistant Staphylococcus aureus LRSA56 infected in BALB/c mouse model assessed as reduction in bacterial load in kidney at 0.1 mg bid for 3.5 days administered intraperitoneally 6 hrs post infection by serial dilution method relative to control; format: functional; design: scale not given: the % may be the effect or the level left
Outline: (§2)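 Mice were infected by retro-orbital injection with LRSA56 (5.0 × 10^7 CFU) or LRSA202 (7.0 × 10^7 CFU). Compound was given intraperitoneally 6 h after infection. […] Log10 CFU was counted in kidneys and hearts, with groups compared by two-tailed Mann-Whitney test.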

[4] = AUC (0 to infinity) in mouse at 10 mg/kg, po administered as single dose by LC-MS/MS analysis; format: ADME, organism-based; design: dose 10 mg/kg, time infinity, route oral; settings: in vivo
[5] = Cmax in mouse at 2 mg/kg, iv administered as single dose by LC-MS/MS analysis; format: ADME, organism-based; design: dose 2 mg/kg, route intravenous; settings: in vivo
[6] = Inhibition of CrtN in methicillin-resistant Staphylococcus aureus LRSA202 assessed as reduction in staphyloxanthin levels after 48 hrs by spectrophotometric method-based pigment inhibition assay
Rattus norvegicus [7] = experiment: Toxicity in Sprague-Dawley rat at 60 to 1000 mg/kg, po administered as single dose assessed as mortality measured during 2 weeks post administration; format: organism-based; settings: in vivo, 336 h
Outline: (§3)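 Rats, 30 in total, randomised into three groups. Each received a single oral dose of 60, 250 or 1000 mg/kg on day 1. Poisoning symptoms, mortality, behaviour, water and food consumption and body weight monitored immediately and over 2 weeks.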

[8] = AUC (0 to 24 hrs) in mouse at 2 mg/kg, iv administered as single dose by LC-MS/MS analysis; format: ADME, organism-based; design: dose 2 mg/kg, time < 24 hr, route intravenous; settings: in vivo
Rattus norvegicus [9] = experiment: Toxicity in Sprague-Dawley rat at 60 to 1000 mg/kg, po administered as single dose assessed as changes in body weight measured during 2 weeks post administration; format: organism-based; settings: in vivo, 336 h; outline: as §3
Rattus norvegicus [10] = experiment: Toxicity in Sprague-Dawley rat at 60 to 1000 mg/kg, po administered as single dose assessed as poisoning symptoms measured immediately post administration; format: organism-based; settings: in vivo
Outline: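 Acute toxicity study: 30 rats randomly split into three groups and given a single oral dose (60, 250 or 1000 mg/kg) on day 1. Animals were watched for poisoning symptoms and mortality immediately after dosing and over a 2-week post-treatment period. Behaviour, water/food consumption and body weight were also tracked.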

Cytochrome P450 3A4 = Cytochrome P450 3A4 (Homo sapiens, UniProt P08684); experiment: Inhibition of CYP3A4 in human liver microsomes using midazolam as substrate upto 10 uM after 5 mins in presence of NADPH by LC-MS/MS analysis; format: ADME
Chain of Cytochrome P450 3A4 (P08684 whole entry): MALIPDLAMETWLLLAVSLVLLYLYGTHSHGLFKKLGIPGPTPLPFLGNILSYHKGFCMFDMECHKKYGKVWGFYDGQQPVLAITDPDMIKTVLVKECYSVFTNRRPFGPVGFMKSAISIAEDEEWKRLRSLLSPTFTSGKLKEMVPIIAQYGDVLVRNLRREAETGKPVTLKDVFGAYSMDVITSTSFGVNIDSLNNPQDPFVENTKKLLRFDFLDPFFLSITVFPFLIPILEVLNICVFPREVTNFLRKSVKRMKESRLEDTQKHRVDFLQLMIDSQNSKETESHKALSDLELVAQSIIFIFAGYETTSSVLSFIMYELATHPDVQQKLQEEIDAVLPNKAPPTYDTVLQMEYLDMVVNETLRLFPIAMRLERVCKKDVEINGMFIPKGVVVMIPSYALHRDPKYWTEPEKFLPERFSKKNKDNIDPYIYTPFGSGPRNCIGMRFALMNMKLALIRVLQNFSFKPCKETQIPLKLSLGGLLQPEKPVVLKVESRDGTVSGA

Staphylococcus aureus [11] = experiment: In vivo anti-virulence activity against methicillin-resistant Staphylococcus aureus XN108 infected in BALB/c mouse model assessed as reduction in bacterial load in kidney at 0.1 mg bid for 3.5 days administered intraperitoneally 6 hrs post infection by serial dilution method relative to linezolid; format: functional, organism-based; outline: as §1
Staphylococcus aureus [12] = experiment: In vivo anti-virulence activity against Staphylococcus aureus Newman infected in BALB/c mouse model assessed as reduction in bacterial load in heart at 0.1 mg bid for 3.5 days administered orally 6 hrs post infection by serial dilution method relative to vancomycin; format: functional; design: scale not given: the % may be the effect or the level left
Outline: (§4)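 Mice got 3.1 × 10^7 CFU S. aureus Newman by retro-orbital injection. Oral compound was given b.i.d. for 3.5 d, starting 6 h after infection. […] Log10 CFU was counted per kidney and per heart.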

Staphylococcus aureus [13] = experiment: In vivo anti-virulence activity against Staphylococcus aureus Newman infected in BALB/c mouse model assessed as reduction in bacterial load in heart at 0.1 mg bid for 3.5 days administered orally 6 hrs post infection by serial dilution method relative to control; format: functional, organism-based; outline: as §4
[14] = Inhibition of CrtN in methicillin-resistant Staphylococcus aureus XN108 assessed as reduction in staphyloxanthin levels after 48 hrs by spectrophotometric method-based pigment inhibition assay
[15] = Half life in mouse at 10 mg/kg, po administered as single dose by LC-MS/MS analysis; format: ADME, organism-based; settings: in vivo
Staphylococcus aureus [16] = experiment: In vivo anti-virulence activity against Staphylococcus aureus Newman in mouse lethal infection model assessed as host survival rate at 0.1 mg bid for 3.5 days administered intraperitoneally 6 hrs post infection and measured on day 4; format: functional
Outline: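 In a lethal sepsis model, mice (n=15) were challenged with 2 × 10^8 CFU S. aureus Newman. Animal survival was recorded daily through day 8.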

Rattus norvegicus [17] = experiment: Toxicity in Sprague-Dawley rat at 60 to 1000 mg/kg, po administered as single dose assessed as abnormal behavior measured during 2 weeks post administration; format: organism-based; settings: in vivo, 336 h; outline: as §3
Staphylococcus aureus [18] = experiment: In vivo anti-virulence activity against methicillin-resistant Staphylococcus aureus LRSA56 infected in BALB/c mouse model assessed as reduction in bacterial load in heart at 0.1 mg bid for 3.5 days administered intraperitoneally 6 hrs post infection by serial dilution method relative to linezolid; format: functional; design: scale not given: the % may be the effect or the level left; outline: as §2
Rattus norvegicus [19] = experiment: Toxicity in Sprague-Dawley rat at 60 to 1000 mg/kg, po administered as single dose assessed as changes in food consumption measured during 2 weeks post administration; format: organism-based; settings: in vivo, 336 h; outline: as §3
[20] = Inhibition of CrtN in methicillin-resistant Staphylococcus aureus HS663 assessed as reduction in staphyloxanthin levels after 48 hrs by spectrophotometric method-based pigment inhibition assay
[21] = AUC (0 to 24 hrs) in Sprague-Dawley rat at 10 mg/kg, ip administered as single dose by LC-MS/MS analysis; format: ADME, organism-based; design: dose 10 mg/kg, time < 24 hr, route intraperitoneal; settings: in vivo
[22] = Cmax in Sprague-Dawley rat at 10 mg/kg, po administered as single dose by LC-MS/MS analysis; format: ADME, organism-based; design: dose 10 mg/kg, route oral; settings: in vivo
[23] = AUC (0 to infinity) in Sprague-Dawley rat at 5 mg/kg, iv administered as single dose by LC-MS/MS analysis; format: ADME, organism-based; design: dose 5 mg/kg, time infinity, route intravenous; settings: in vivo
Staphylococcus aureus [24] = experiment: In vivo anti-virulence activity against methicillin-resistant Staphylococcus aureus XN108 infected in BALB/c mouse model assessed as reduction in bacterial load in heart at 0.1 mg bid for 3.5 days administered intraperitoneally 6 hrs post infection by serial dilution method relative to linezolid; format: functional, organism-based; outline: as §1
[25] = Inhibition of CrtN in methicillin-resistant Staphylococcus aureus NRS70 assessed as reduction in staphyloxanthin levels after 48 hrs by spectrophotometric method-based pigment inhibition assay

With `CN(C/C=C/c1ccc(-c2ccccc2)cc1)Cc1coc2ccccc12.Cl` the Activity (Staphylococcus aureus [1]) was “Active”, the MIC (Pseudomonas aeruginosa) was > 500 µg/mL and the Tmax [2] was 2 h. The Activity (Staphylococcus aureus [3]) was >83%, the AUC(0-inf) [4] was 4560 ng·h/mL and the Cmax [5] was 2230 ng/mL. For the same molecule, the IC50 [6] was 1.6 nM, the Activity (Rattus norvegicus [7]) was “Non-Toxic” and the AUC(0-t) at 24 h [8] was 1070 ng·h/mL. For the same molecule, the Activity (Rattus norvegicus [9]) was “Non-Toxic”, the Activity (Rattus norvegicus [10]) was “Non-Toxic” and the IC50 (Cytochrome P450 3A4) was > 10000 nM. The Activity (Staphylococcus aureus [11]) was “Active”, the Activity (Staphylococcus aureus [12]) was >55.3% and the Activity (Staphylococcus aureus [13]) was “inactive”. The IC50 [14] was 0.2 nM, the half-life [15] was 3.35 h and the Survival (Staphylococcus aureus [16]) was 80%. For the same molecule, the Activity (Rattus norvegicus [17]) was “Non-Toxic”, the Activity (Staphylococcus aureus [18]) was >71.8% and the Activity (Rattus norvegicus [19]) was “Non-Toxic”. It also gave an IC50 [20] of 0.02 nM, an AUC(0-t) at 24 h [21] of 975000 ng·h/mL and a Cmax [22] of 213 ng/mL. For the same molecule, the AUC(0-inf) [23] was 2860 ng·h/mL, the Activity (Staphylococcus aureus [24]) was “Active” and the IC50 [25] was 1.7 nM.
